STK33 inh: inhibitors of human STK33 kinase; inhibition, % at 10 µM; Q9BYT3; hit rate 0.073% among 320,000; AID 2661; purified STK33, MBP phosphorylation, ADP-Glo luminescence;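 active means inhibition at or above 25%, using the most active replicate where run in duplicate; inactive means inhibition below 25%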
Target sequence (Q9BYT3 whole entry, looked up): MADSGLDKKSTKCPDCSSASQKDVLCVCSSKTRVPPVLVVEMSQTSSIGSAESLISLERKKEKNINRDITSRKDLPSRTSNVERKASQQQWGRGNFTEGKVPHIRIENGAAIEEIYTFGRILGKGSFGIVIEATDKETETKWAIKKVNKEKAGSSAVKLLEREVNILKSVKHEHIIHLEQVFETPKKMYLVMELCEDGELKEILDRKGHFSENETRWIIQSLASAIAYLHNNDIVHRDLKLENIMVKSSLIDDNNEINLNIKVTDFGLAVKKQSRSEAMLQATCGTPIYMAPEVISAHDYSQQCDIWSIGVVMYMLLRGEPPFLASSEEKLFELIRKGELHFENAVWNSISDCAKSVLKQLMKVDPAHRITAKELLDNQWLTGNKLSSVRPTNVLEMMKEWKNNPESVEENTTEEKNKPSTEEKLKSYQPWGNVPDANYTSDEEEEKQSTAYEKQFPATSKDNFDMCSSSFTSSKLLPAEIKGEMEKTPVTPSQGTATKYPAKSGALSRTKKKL
HIV Env fusion: inhibitors of HIV Env-mediated cell fusion; HeLa-JRFL Env/CEM21 cell fusion, luciferase; inhibition, % at 12.3 µM; hit rate 1.1% among 360,000;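 active means mean replicate inhibition score of at least 50 and every replicate individually at or above 50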
CDK5 inh: inhibitors of human CDK5/p35 kinase. Recombinant CDK5/p35, ADP-Glo luminescence, 60 min. Q00535+Q15078. hit rate 0.01% among 330,000. inhibition, % at 10 µM;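 active means highest replicate inhibition of at least 50% and at least 75% of replicates reaching 50%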
GSK3 alpha inh: blocks human GSK-3 alpha kinase | ADP-Glo luminescence, 60 min | hit rate 0.1% among 320,000 | P49840 | inhibition, % at 10 µM;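 active means more than half of replicates show inhibition above 20%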;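 further: GST-tagged GSK-3 alpha with peptide substrate and 25 µM ATP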
INS-1E GSIS act: primary screen for activators of insulin secretion dependent on glucose, INS-1E cells, GLuc reporter luminescence | INS-1E GLuc reporter insulin secretion, 2-3 h | activation, % at 16.6 µM | hit rate 0.61% among 370,000;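 active means lowest replicate activation of at least 40%, so every replicate reaches that level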
GSK3beta inhib: human GSK3beta kinase inhibition | P49841 | GST-GSK3beta kinase, ADP-Glo luminescence, 60 min; hits give low values | activity score (negative = inhibition), % at 10 µM | hit rate 0.038% among 300,000 | AID 2097;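 active means more than half of replicate wells score below -50%, meaning over 50% inhibition versus plate controls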
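Assay system: GST-fused GSK3beta enzyme, cell-free / Medium: Tris pH 7.5 buffer with MgCl2, DTT, BSA, heparin / Also added: peptide substrate plus 25 µM ATP (final) / Compound: 10 µM single point / Timing: kinase reaction with compound 60 min at room temperature / Detection: ADP-Glo luminescence / Benchmarks: DMSO neutral wells and GW8510 at 20 µM as positive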
Each line names hits and unclear results; the compound was inactive in the other large screens; [ ] = another dose, or the depositor's remark. Most compounds without a hit are left out; they make up all but 1.4% or so of the library.

CC(=O)Nc1ccc(NC(=O)CN(c2ccc(C34CC5CC(CC(C5)C3)C4)cc2)S(C)(=O)=O)cc1	HIV Env fusion 93
Cc1cc(C)nc(NC(N)=NCCc2c[nH]c3ccccc23)n1	INS-1E GSIS act 44.8
COc1cccc(S(=O)(=O)N[C@H]2CC[C@@H](CCn3cc(-c4ccccc4OC)nn3)O[C@@H]2CO)c1	none (no result: STK33 inh, CDK5 inh, GSK3 alpha inh, GSK3beta inhib)
Cc1ccc(S(=O)(=O)N(C)C[C@H]2Oc3ccc(NC(=O)Nc4cccc5ccccc45)cc3C(=O)N([C@H](C)CO)C[C@@H]2C)cc1	HIV Env fusion 65.5[16.7 µM] (no result: STK33 inh, CDK5 inh, GSK3 alpha inh, GSK3beta inhib)
Oc1ccc(/C=N/Nc2ccc(C(F)(F)F)cn2)c(O)c1	CDK5 inh 67.2
Cc1noc(C)c1NC(=O)N(C)C[C@@H]1Oc2ccc(NC(=O)Nc3cccc4ccccc34)cc2C(=O)N([C@@H](C)CO)C[C@H]1C	none (no result: STK33 inh, CDK5 inh, GSK3 alpha inh, GSK3beta inhib)
CCOC(=O)c1c(C)n(-c2ccc(C)cc2)c2ccc(OCC(O)CN3CCN(C)CC3)cc12 (configuration not stated)	INS-1E GSIS act 122 (no result: STK33 inh, GSK3 alpha inh, GSK3beta inhib)
C[C@H](CO)N1C[C@H](C)[C@H](CN(C)CC2CC2)Oc2c(NC(=O)c3ccc(-c4nccs4)cc3)cccc2C1=O	none (no result: STK33 inh, HIV Env fusion, CDK5 inh, GSK3 alpha inh, GSK3beta inhib)
CNC(=S)Nc1cc(C(F)(F)F)ccc1Cl	none
Cc1[nH]n(-c2cccc3ccccc23)c(=O)c1/C=N/NC(=O)c1cccc([N+](=O)[O-])c1	HIV Env fusion 59
CCOC(=O)C1CCCN(C(=O)c2cc3c(C)nc4ccccc4c3o2)C1 (configuration not stated)	HIV Env fusion 56
CC(=O)[C@@]1(O)Cc2c(O)c3c(c(O)c2[C@H](O[C@H]2C[C@H](N)[C@H](O)[C@H](C)O2)C1)C(=O)c1ccccc1C3=O	HIV Env fusion 95.1 (no result: STK33 inh, CDK5 inh, GSK3 alpha inh, GSK3beta inhib)
CC1CCC2(CC1)NC(=O)N(CC(=O)Nc1sc3c(c1C(N)=O)CCC3)C2=O (configuration not stated)	GSK3 alpha inh 78
Clc1ccc(-c2csc3ncnc(NCCN4CCOCC4)c23)cc1	HIV Env fusion 63.0 (no result: INS-1E GSIS act)
O=C(CCCN1C(=O)/C(=C/c2ccccc2Cl)SC1=S)NNC(=O)c1ccc(Cl)cc1Cl	HIV Env fusion 56.6 (no result: INS-1E GSIS act)
Oc1ccc(/C=N/Nc2ccc(C(F)(F)F)cn2)cc1	STK33 inh 31.1 (no result: INS-1E GSIS act)
CC(C)NC(=O)N(C)C[C@@H]1Oc2cc(C#CC3CC3)ccc2S(=O)(=O)N([C@@H](C)CO)C[C@@H]1C	none (no result: STK33 inh, CDK5 inh, GSK3 alpha inh, GSK3beta inhib)
CO[C@@H]1CN(C)C(=O)c2ccc(NS(=O)(=O)CC(F)(F)F)cc2OC[C@H](C)N(C)C[C@H]1C	none (no result: STK33 inh, CDK5 inh, GSK3 alpha inh, GSK3beta inhib)
CC1Oc2ccccc2N(Cc2cccc(F)c2)C1=O (configuration not stated)	INS-1E GSIS act 43 (no result: GSK3beta inhib)
C[C@H]1CN([C@@H](C)CO)S(=O)(=O)c2ccc(C3=CCCCC3)cc2O[C@@H]1CN(C)C(=O)Cc1cccnc1	none (no result: STK33 inh, CDK5 inh, GSK3 alpha inh, GSK3beta inhib)
Cc1csc(CNc2ncnc3ccc(-c4ccc5c(c4)OCO5)cc23)c1	HIV Env fusion 61 (no result: GSK3beta inhib)
O=C1c2ccccc2C2(c3ccccc3)N1CCN2C(=O)C(Cl)(Cl)Cl (configuration not stated)	none
CC1CCCCN1C(=O)COC(=O)CSc1ccc(C(N)=O)cc1[N+](=O)[O-] (configuration not stated)	INS-1E GSIS act 45 (no result: STK33 inh, HIV Env fusion, GSK3 alpha inh, GSK3beta inhib)
Oc1ccc(/C=N/Nc2cccc(Cl)n2)c(O)c1	none
C[C@@H]1CN([C@H](C)CO)C(=O)Cc2cc(NC(=O)CCC(F)(F)F)ccc2O[C@@H]1CN(C)Cc1ccc(-c2ccccc2)cc1	none (no result: STK33 inh, CDK5 inh, GSK3 alpha inh, GSK3beta inhib)
c1ccc(C2=Nn3c(nnc3-c3cccs3)SC2)cc1	none
Cc1ccc(S(=O)(=O)N(C)C[C@@H]2Oc3c(NC(=O)c4ccc(-c5nccs5)cc4)cccc3C(=O)N([C@@H](C)CO)C[C@@H]2C)cc1	none (no result: STK33 inh, CDK5 inh, GSK3 alpha inh, GSK3beta inhib)
COc1cc2oc(=O)cc(-c3cccc(-c4cccc(C)c4)c3)c2c(OC)c1OC	HIV Env fusion 57 (no result: STK33 inh, GSK3 alpha inh, GSK3beta inhib)
Cc1c(Cc2ccc3c(c2)OCO3)sc(NC(=O)c2ccc3ccccc3c2)c1C(N)=O	none (no result: CDK5 inh, INS-1E GSIS act)
Cc1ccc(-c2[nH]ncc2CNCCc2cnn(-c3ccccc3)c2)cc1C	HIV Env fusion 66.4
Cc1cc(C(=O)OCC(=O)NCCC(C)C)c2ccccc2n1	none (no result: INS-1E GSIS act)

From PubChem
